Only some compounds are listed: those with a hit (about 2.9% of all), similar ones and a draw of the others.
CHO parental Ca – counter-screen: ATP calcium response change in parental CHO cells. hit rate 0.63% among 330,000. AID 463079. parental CHO-K1, ATP-induced calcium, Fluo-8 fluorescence. inhibition, % at 5.6 µM;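 active = inhibition above that plate's mean sample inhibition plus 3 SD, cut at about 26% in these data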
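material = parental CHO cells | also added = ATP as calcium-mobilizing challenge | dosing = single point at 5.6 µM | detection = intracellular calcium via Fluo-8 no-wash fluorescent dye | read-out = % inhibition | benchmarks = low control ATP plus DMSO, high control DMSO only | repeats = one well per compound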
M1 PAM parental – counter-screen for M1 PAMs: effect in parental CHO-K1 cells; ATP EC20, Fluo-8 calcium fluorescence; 0% at ATP EC20, 100% at ATP max; activation, % at 3 µM; hit rate 0.02% among 360,000; AID 602247;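 active = activation above the run cutoff, the mean activation of all test compounds plus 3 SD, cut at about 40% in these data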;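 also: peak over basal fluorescence ratio in a 140 s read after ATP addition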
CHO-K1 Ca antag – M1 antagonist counterscreen hit in parental CHO-K1 cells; ATP-induced calcium, Fluo-8 fluorescence; inhibition, % at 3 µM; hit rate 0.6% among 360,000; AID 602250;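 active = inhibition above a per-plate cutoff, the plate's mean sample inhibition plus 3 SD, cut at about 24% in these data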
M1 ag parental – nonselective activator or artifact in parental CHO-K1 cells; Fluo-8 calcium fluorescence; scaled to maximal ATP response, vehicle zero; activation, % at 3 µM; hit rate 0.48% among 360,000; AID 602248; in the data active = activation above about 15%;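 also: untransfected CHO-K1 host cells lacking M1 receptor as counterscreen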
OX1R antag-1 – blocks the human orexin 1 receptor; hit rate 1.8% among 330,000; inhibition, % at 6.6 µM; OX1R-expressing cells, FRET antagonist read-out; O43613; in the data active = inhibition mostly above about 38%, no sharp cut-off; inactive = mostly below about 40%
Target sequence (O43613 whole entry, looked up): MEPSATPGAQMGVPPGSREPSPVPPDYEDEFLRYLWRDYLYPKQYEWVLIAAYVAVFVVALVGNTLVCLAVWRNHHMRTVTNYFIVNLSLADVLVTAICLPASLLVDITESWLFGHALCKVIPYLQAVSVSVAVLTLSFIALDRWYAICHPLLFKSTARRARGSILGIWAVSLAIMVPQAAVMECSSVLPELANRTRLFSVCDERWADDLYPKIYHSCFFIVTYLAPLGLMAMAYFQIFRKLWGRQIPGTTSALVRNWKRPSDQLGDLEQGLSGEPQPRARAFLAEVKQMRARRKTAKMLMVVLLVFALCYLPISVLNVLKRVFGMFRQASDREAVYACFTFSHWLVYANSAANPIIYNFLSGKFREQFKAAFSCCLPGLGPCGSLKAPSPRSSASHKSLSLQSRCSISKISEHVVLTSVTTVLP
OX1R antag-2 – human HCRTR1 antagonism; hit rate 0.43% among 330,000; CHO/OX1R cells, Fluo-8 calcium fluorescence, orexin A; inhibition, % at 5 µM;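 active = inhibition above its plate's threshold, mean inhibition of all tested compounds on the plate plus 3 SD, cut at about 37% in these data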
Numbers stand for hits; - = inactive; . = no result given.

SMILES	CHO parental Ca	M1 PAM parental	CHO-K1 Ca antag	M1 ag parental	OX1R antag-1	OX1R antag-2
O=C(NCc1ccco1)c1ccc2c(c1)S(=O)(=O)c1ccccc1C2=O	-	-	-	-	-	-
Cc1sc2ncnc(NCC(O)c3ccccc3)c2c1C (centres undefined)	43	-	-	17	-	-
O=C(Nc1cccc(-c2cn3ccccc3n2)c1)c1ccccc1	-	-	-	-	52.9	-
Cc1onc(-c2ccccc2)c1C(=O)NNC(=S)NC(=O)c1ccc2c(c1)OCO2	-	-	-	55	-	-
Cc1ccc(C)c(S(=O)(=O)Nc2ccccc2C(=O)Nc2cc(C)on2)c1	-	-	-	-	36	-
O=C(CN1CCN(c2ccccn2)CC1)Nc1cccc(F)c1	-	.	.	.	-	-
CCCOC(=O)c1cccc(NC(=O)COc2ccc([N+](=O)[O-])cc2)c1	32	-	-	-	-	-
COc1cc(NC(=O)Nc2cccc([N+](=O)[O-])c2)cc(OC)c1	-	-	-	15	-	-
Cc1c(NS(C)(=O)=O)c(=O)n(-c2ccccc2)n1C	-	-	-	-	-	-
COc1ccc(Br)cc1/C=N/NC(=O)c1cc(OC)c(OC)c(OC)c1	-	-	-	-	-	-
CC(=O)c1c(C)[nH]c(C(=O)OCCCCN2C(=O)c3ccccc3C2=O)c1C	75	-	33	-	45	63
CC(=O)c1c(C)[nH]c(C(=O)CN2C(=O)NC(C)(c3ccc4c(c3)OCO4)C2=O)c1C (centres undefined)	-	-	-	-	-	-
CCCCn1c(N)c(N(CC(C)C)C(=O)Cc2ccc3c(c2)OCCO3)c(=O)[nH]c1=O	-	-	-	-	-	-
CCNC(=O)C1(C)CCN(C(=O)c2c(-c3ccccc3)noc2C)C1 (centres undefined)	.	-	-	-	.	.
COc1cc(C(=S)N2CCOCC2)cc(Br)c1OS(=O)(=O)c1ccccc1	-	-	-	-	35	-
COc1cccc(/C=N\NS(=O)(=O)c2ccccc2)c1OC	-	-	-	-	-	-
CCOC(=O)Cn1nc(C)c(NC(=O)CCc2ccc(OC)cc2)c1C	-	-	-	17	-	-
Cn1cccc1/C=C1\CC(C(C)(C)C)C/C(=C\c2cccn2C)C1=O (centres undefined)	-	-	24	-	-	-
Nc1nc(CN2CCN(c3ccccc3F)CC2)nc(Nc2ccccc2)n1	-	-	31	-	-	-
O=C(Nc1nc2ccccc2s1)c1ccc(F)cc1	-	-	-	-	-	-
CN1Cc2c(N3CCOCC3)nc3sc(C#N)c(N)c3c2CC1(C)C	-	-	-	-	-	-
O=P(OC1CCCCC1)(OC1CCCCC1)C(O)c1ccc(Cl)cc1Cl (centres undefined)	-	-	-	-	-	-
COc1ccccc1NC(=O)C(=O)NCCC1CCCCN1S(=O)(=O)c1ccc(F)cc1 (centres undefined)	-	-	-	-	-	-
O=C(c1ccco1)N1CCN(c2ccc(Cl)cc2)CC1	-	-	-	-	-	-
Cc1ccccc1-c1cc2nc(NCc3cccnc3)n(C)c(=O)c2s1	.	-	-	-	.	.
SMILES	CHO parental Ca	M1 PAM parental	CHO-K1 Ca antag	M1 ag parental	OX1R antag-1	OX1R antag-2
Cc1ccc(NC(=O)COC(=O)c2ccc(S(=O)(=O)N3CCCC3)cc2)cc1	.	-	-	-	.	.
CCOC(=O)CC(NC(=O)Cc1cccs1)c1ccccc1Cl (centres undefined)	-	-	-	-	-	-
Cc1ccccc1Sc1ccc([N+](=O)[O-])cn1	-	-	-	-	-	-
Cn1ncc(Br)c1N1C(=O)CCC1=O	-	-	-	-	-	-
O=C1/C(=C/c2cccc([N+](=O)[O-])c2)Oc2cc(O)ccc21	-	-	-	-	29	-
CCOC(=O)N1CCN(C(=O)c2c[nH]c3ccc(S(=O)(=O)N(C)c4ccccc4C)cc3c2=O)CC1	-	-	58	-	-	-
CC(=O)c1c(C)[nH]c(C(=O)OCc2ccc([N+](=O)[O-])cc2)c1C	-	-	-	-	-	-
CCCCN1/C(=C/c2ccc3ccccc3[n+]2CC)Sc2ccccc21	.	-	-	19	.	.
CCCCn1c(=O)nc2n(-c3ccccc3C)c3ccccc3cc-2c1=O	-	-	-	-	-	-
Cn1ccc2cc(-c3csc(N4CCC(C(N)=O)CC4)n3)ccc21	-	-	-	-	-	-
CCOC(=O)c1sc(NC(C)=O)cc1C	-	-	-	-	-	-
CCc1cc(Cn2nc(-c3ccccc3)cc2C(=O)NCc2cccs2)on1	50	-	-	-	-	-
COC(=O)c1c(C)oc2ccc(NS(=O)(=O)c3cccs3)cc12	-	-	-	-	40	-
CCCCn1c(N)c(N(CCOC)C(=O)c2ccc3c(c2)C(=O)N(c2cc(C)ccc2C)C3=O)c(=O)[nH]c1=O	-	-	-	-	-	-
O=P(OC1CCCCC1)(OC1CCCCC1)C(O)c1c(Cl)cccc1Cl (centres undefined)	-	-	-	-	45	-
Cc1ccc(CC(=O)Nc2ncc([N+](=O)[O-])s2)cc1	-	-	-	-	40	-
COc1ccc(CCNC(=O)c2ccc(Cl)c(S(=O)(=O)N3CCCC3)c2)cc1	-	-	-	16	-	-
O=C(C[C@@H]1C/C=C\CCC(=O)OC[C@@H]2CCCN2C1=O)N[C@@H](CO)Cc1ccccc1	-	-	-	-	-	-
CSc1ccc(CNC(=O)Cc2ccc(NC(=O)C3=C(C)OCCS3)cc2)cc1	-	-	-	-	-	-
COc1ccc(Br)c(C(=O)Nc2ccc(F)cc2)c1	-	-	-	-	-	-
Cn1nc(/C=C/c2ccccc2)ccc1=O	-	-	-	-	-	-
CCc1ccccc1N(C1=NCCCS1)S(=O)(=O)c1ccc(C(C)(C)C)cc1	-	-	-	-	51.2	-
CCOc1c2ccccc2nn1CCO	-	-	-	-	-	-
CN(c1ccc(OCC(=O)OCC(=O)Nc2ccc(OC(F)F)cc2)cc1)S(=O)(=O)c1cccs1	-	-	-	-	-	-
CN1CCN(S(=O)(=O)c2cccc3nsnc23)CC1	-	-	-	-	40	-
CCOC(=O)C1=C(C)Nc2ccccc2N=C1NC(=O)c1oc2ccccc2c1COC	-	-	-	-	30	-
CC(C)NS(=O)(=O)c1ccc(NC(=O)C(C)Oc2ccc(C(=O)c3ccccc3)cc2)cc1 (centres undefined)	68	-	51	44	-	93
COc1ccc(CCNC(=O)COc2ccc(S(=O)(=O)NC(C)C)cc2Cl)cc1OC	-	-	-	-	47	-

Compound activity from PubChem.
